# Columns and labels:
# [1] = Inhibition of chymotrypsin in bovine pancreas using Suc-AAPF-AMC as substrate by fluorescence based analysis; format: tissue-based, Bos taurus
# In short: (§1)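 Each enzyme was read as a time course of rising fluorescence from cleavage of its AMC-labelled peptide substrate. The initial linear slope (signal/min) was analysed. Non-human sources: chymotrypsin from bovine pancreas, proteinase A from B. licheniformis, proteinase K from T. album limber.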
# Neutrophil elastase [2] = biological target: T1, Neutrophil elastase (Homo sapiens, UniProt P08246); experiment: Inhibition of elastase in human neutrophil using MeOSuc-AAPV-AMC as substrate by fluorescence based analysis; format: cell-based
# T1 sequence (P08246 whole entry): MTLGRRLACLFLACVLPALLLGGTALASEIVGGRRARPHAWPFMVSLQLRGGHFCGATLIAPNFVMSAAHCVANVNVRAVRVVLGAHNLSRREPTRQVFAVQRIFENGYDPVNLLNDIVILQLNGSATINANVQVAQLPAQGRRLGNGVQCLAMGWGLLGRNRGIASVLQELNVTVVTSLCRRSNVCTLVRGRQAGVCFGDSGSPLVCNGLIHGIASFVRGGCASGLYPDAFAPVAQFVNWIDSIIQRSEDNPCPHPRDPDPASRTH
# In short: (§2)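 Fluorogenic assay with HNE (MeOSucAAPV-AMC substrate) or human KLK7 ([…] substrate). Test compounds ran as a 10-dose, 3-fold dilution series from 1 μM in duplicate, with controls tested in the same run. Activity was taken from the initial linear slope of the fluorescence increase over time. Results are mean of n = 2, expressed relative to 0.5% DMSO vehicle.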
# Kallikrein-7 [3] = biological target: T2, Kallikrein-7 (Homo sapiens, UniProt P49862); experiment: Inhibition of human recombinant kallikrein 7 (23 to 252 residues) using MCA-RPKPVE-Nval-WRK(Dnp)-NH2 as substrate by fluorescence based analysis; in short: as §2
# Target sequence in this assay (P49862 whole entry, the tested form may be a part): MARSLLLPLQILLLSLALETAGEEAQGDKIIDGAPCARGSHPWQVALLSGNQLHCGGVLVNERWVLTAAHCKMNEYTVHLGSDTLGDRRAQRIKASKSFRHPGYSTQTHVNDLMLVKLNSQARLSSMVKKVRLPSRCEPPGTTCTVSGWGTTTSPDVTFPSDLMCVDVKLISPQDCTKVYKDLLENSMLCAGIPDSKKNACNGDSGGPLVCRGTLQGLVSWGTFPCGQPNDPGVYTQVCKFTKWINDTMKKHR
# [4] = Inhibition of Bacillus licheniformis Proteinase A using Z-GPR-AMC as substrate by fluorescence based analysis; in short: as §1
# [5] = Inhibition of Tritirachium album limber Proteinase K using H-D-CHA -Ala-Arg-AMC.2AcOH as substrate by fluorescence based analysis; parameters: species or system Parengyodontium album; in short: as §1
# [6] = Selectivity ratio of IC50 for chymotrypsin in bovine pancreas to IC50 for human neutrophil elastase
# [7] = biological target: T3, Neutrophil elastase (Homo sapiens) (UniProt P08246); experiment: Inhibition of elastase in human neutrophil using MeOSuc-AAPV-AMC as substrate by fluorescence based analysis relative to sivelestat; format: cell-based; in short: as §2
# T3 sequence (whole entry): T1 sequence (P08246 whole entry)
# Kallikrein-7 [8] = biological target: T2, Kallikrein-7; experiment: Inhibition of human recombinant kallikrein 7 (23 to 252 residues) using MCA-RPKPVE-Nval-WRK(Dnp)-NH2 as substrate by fluorescence based analysis relative to gabexate mesylate; in short: as §2
# Target sequence in this assay (P49862 30-253 limits assumed): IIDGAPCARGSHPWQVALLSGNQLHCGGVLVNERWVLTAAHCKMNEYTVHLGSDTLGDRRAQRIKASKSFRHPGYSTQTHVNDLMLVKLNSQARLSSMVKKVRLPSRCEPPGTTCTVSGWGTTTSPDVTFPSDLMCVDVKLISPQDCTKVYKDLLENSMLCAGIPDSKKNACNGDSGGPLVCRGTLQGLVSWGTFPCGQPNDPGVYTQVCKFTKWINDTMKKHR
# Bacillus licheniformis = experiment: Inhibition of Bacillus licheniformis Proteinase A using Z-GPR-AMC as substrate by fluorescence based analysis relative to leupeptin; in short: as §1
# Parengyodontium album = experiment: Inhibition of Tritirachium album limber Proteinase K using H-D-CHA -Ala-Arg-AMC.2AcOH as substrate by fluorescence based analysis relative to proteinase K inhibitor; in short: as §1
# Neutrophil elastase [9] = biological target: T1, Neutrophil elastase; experiment: Inhibition of elastase in human neutrophil using N-(OMe-succinyl)-Ala-Ala-Pro-Val-p-nitroanilide as substrate preincubated with enzyme for 15 mins followed by substrate addition and measured every 30s for 30 mins by absorbance based analysis
# In short: (§3)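 HNE stock at 100 μg/mL and substrate stock at 2 mM, both in 0.1 M Tris–0.5 M NaCl pH 7.5. Compound or DMSO was preincubated with enzyme in the same buffer for 15 min at room temperature, then substrate was added. A405 was read every 30 s for 30 min. Activity was taken from the initial slope as a percentage of the uninhibited reaction.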
# [10] = biological target: T3, Neutrophil elastase (Homo sapiens); experiment: Inhibition of elastase in human neutrophil using N-(OMe-succinyl)-Ala-Ala-Pro-Val-p-nitroanilide as substrate preincubated with enzyme for 15 mins followed by substrate addition and measured every 30s for 30 mins by absorbance based analysis relative to symplostatin 5; details: time 45.0 min; in short: as §3
# [11] = biological target: T3, Neutrophil elastase (Homo sapiens); experiment: Inhibition of elastase in human neutrophil using N-(OMe-succinyl)-Ala-Ala-Pro-Val-p-nitroanilide as substrate preincubated with enzyme for 15 mins followed by substrate addition and measured every 30s for 30 mins by absorbance based analysis relative to sivelestat; details: time 45.0 min; in short: as §3
# [12] = Inhibition of porcine pancreatic elastase; parameters: species or system Sus scrofa
# Kallikrein-7 [13] = biological target: T2, Kallikrein-7; experiment: Inhibition of KLK7 (unknown origin); in short: as §2
# Target sequence in this assay (P49862 whole entry, the tested form may be a part): as the sequence (P49862 whole entry, the tested form may be a part) above
# Kallikrein-7 [14] = biological target: T2, Kallikrein-7; experiment: Inhibition of human recombinant kallikrein 7 (23 to 252 residues) using MCA-RPKPVE-Nval-WRK(Dnp)-NH2 as substrate by fluorescence based analysis relative to tutuilamide A; in short: as §2
# Target sequence in this assay (P49862 30-253 limits assumed): as the sequence (P49862 30-253 limits assumed) above
# [15] = biological target: T3, Neutrophil elastase (Homo sapiens); experiment: Inhibition of elastase in human neutrophil using N-(OMe-succinyl)-Ala-Ala-Pro-Val-p-nitroanilide as substrate preincubated with enzyme for 15 mins followed by substrate addition and measured every 30s for 30 mins by absorbance based analysis relative to tutuilamide A; details: time 45.0 min
# In short: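 Human neutrophil elastase, from a 100 μg/mL enzyme stock in 0.1 M Tris–0.5 M NaCl (pH 7.5), was preincubated with compound at varying doses or DMSO vehicle for 15 min at room temperature in the same buffer. The p-nitroanilide substrate was added from a 2 mM stock, and A405 was read every 30 s for 30 min. Activity was taken as the initial slope, expressed as % of the uninhibited reaction, and IC50 came from dose-response.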
structure (smiles),measurement,setting,value
C/C=C1\NC(=O)[C@@H](NC(=O)[C@@H](NC(=O)[C@H](C)NC(=O)C/C(C)=C/Cl)[C@@H](C)CC)[C@@H](C)OC(=O)[C@H](C(C)C)NC(=O)[C@H](Cc2ccc(O)cc2)N(C)C(=O)[C@H](Cc2ccccc2)N2C(=O)[C@H](CC[C@H]2O)NC1=O,IC50,[1],97.4 nM
same,IC50,Neutrophil elastase [2],0.73 nM
same,IC50,Kallikrein-7 [3],5 nM
same,IC50,[4],31.3 nM
same,IC50,[5],12.3 nM
same,Ratio IC50,[6],100
same,fold change (FC),[7],5
same,fold change (FC),Kallikrein-7 [8],5680
same,fold change (FC),Bacillus licheniformis,4000
same,fold change (FC),Parengyodontium album,15
same,IC50,Neutrophil elastase [9],44 nM
same,fold change (FC),[10],2.1
same,fold change (FC),[11],2.9
same,IC50,[12],1.2 nM
CC(=O)N[C@@H](CC(C)C)C(=O)N[C@@H](CC(C)C)C(=O)N[C@H](C=O)CCCNC(=N)N [LEUPEPTIN],IC50,[4],129000 nM
CC[C@@H](C)[C@H]1C(=O)N(C)[C@@H](Cc2ccc(O)cc2)C(=O)N[C@H]([C@H](C)CC)C(=O)O[C@H](C)[C@H](NC(=O)[C@H](CCC(N)=O)NC(=O)C(C)C)C(=O)N[C@@H](CC(C)C)C(=O)N[C@H]2CC[C@@H](O)N1C2=O,IC50,Kallikrein-7 [13],1 nM
C/C=C1\NC(=O)[C@@H](NC(=O)[C@H](CCC(N)=O)NC(=O)CCCCC)[C@@H](C)OC(=O)[C@H](C(C)C)NC(=O)[C@H](Cc2ccc(O)cc2)N(C)C(=O)[C@H](Cc2ccccc2)N2C(=O)[C@H](CC[C@H]2O)NC1=O [LYNGBYASTATIN 7],IC50,Kallikrein-7 [3],3.1 nM
same,fold change (FC),Kallikrein-7 [14],1.6
same,fold change (FC),[15],1.5
CC[C@H](C)[C@@H]1NC(=O)[C@H](Cc2ccc(OCc3ccn(C)n3)cc2)N(C)C(=O)[C@H]([C@@H](C)CC)N2C(=O)[C@H](CC[C@H]2O)NC(=O)[C@H](CC(C)C)NC(=O)[C@@H](NC(=O)[C@H](CCC(N)=O)NC(=O)C(C)C)[C@@H](C)OC1=O,IC50,Kallikrein-7 [13],0.2 nM
CCOC(=O)c1ccc(OC(=O)CCCCCNC(=N)N)cc1,IC50,Kallikrein-7 [3],28400 nM

# Reference: ChEMBL document CHEMBL5244265 (Bioorg Med Chem, 2020)
